{"source": "ChEMBL document CHEMBL4425187", "about": "“A new class of flavonol-based anti-prostate cancer agents: Design, synthesis, and evaluation in cell models” (Bioorg Med Chem Lett, 2016)", "key": {"[1]": {"test_system": "LNCaP", "assay": "Potency index, ratio of IC50 for 3',4'-dimethoxyflavonol to IC50 for test compound against human LNCAP cells", "type": "functional", "method_in_brief": "(§1)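 IC50 from WST-1 proliferation assay in PC-3 (androgen-insensitive) and LNCaP (androgen-sensitive) cells after 3-day exposure at five concentrations, DMSO vehicle control, quercetin positive control. IC50 derived from dose-response curves, mean ± SEM. The index is the parent flavonol IC50 divided by the test compound IC50.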"}, "[2]": {"test_system": "PC-3", "assay": "Potency index, ratio of IC50 for 3',4'-dimethoxyflavonol to IC50 for test compound against human PC3 cells", "type": "functional", "method_in_brief": "as §1"}, "[3]": {"test_system": "PWR-1E", "assay": "Cytotoxicity against human PWR-1E cells assessed as inhibition of cell proliferation at 10 to 50 uM after 3 days by WST1 assay", "type": "cell-based", "settings": "72 h"}, "[4]": {"test_system": "PC-3", "assay": "Cell cycle arrest in human PC3 cells assessed as accumulation in G0/G1 phase at 10 uM after 24 hrs by propidium iodide staining-based flow cytometry (reference value: 69.4%)", "type": "functional"}, "[5]": {"test_system": "PC-3", "assay": "Induction of apoptosis is human PC3 cells assessed as live cells at 50 uM after 16 hrs by F2N12S/CYTOX AADvanced double-staining based by flow cytometry (reference value: 88%)", "type": "functional"}, "[6]": {"test_system": "PC-3", "assay": "Induction of apoptosis is human PC3 cells assessed as early apoptotic cells at 30 uM after 16 hrs by F2N12S/CYTOX AADvanced double-staining based by flow cytometry (reference value: 3%)", "type": "functional"}, "[7]": {"test_system": "PC-3", "assay": "Induction of apoptosis is human PC3 cells assessed as late apoptotic/necrotic cells at 30 uM after 16 hrs by F2N12S/CYTOX AADvanced double-staining based by flow cytometry (reference value: 9%)", "type": "functional"}, "[8]": {"test_system": "PC-3", "assay": "Cell cycle arrest in human PC3 cells assessed as accumulation in G0/G1 phase at 10 uM after 20 hrs by propidium iodide staining-based flow cytometry (reference value: 63.7%)", "type": "functional"}, "[9]": {"test_system": "PC-3", "assay": "Induction of apoptosis is human PC3 cells assessed as live cells at 5 uM after 16 hrs by F2N12S/CYTOX AADvanced double-staining based by flow cytometry (reference value: 88%)", "type": "functional"}, "[10]": {"test_system": "PC-3", "assay": "Induction of apoptosis is human PC3 cells assessed as live cells at 30 uM after 16 hrs by F2N12S/CYTOX AADvanced double-staining based by flow cytometry (reference value: 88%)", "type": "functional"}, "[11]": {"test_system": "PC-3", "assay": "Cell cycle arrest in human PC3 cells assessed as accumulation in G2/M phase at 10 uM after 20 hrs by propidium iodide staining-based flow cytometry (reference value: 17.4%)", "type": "functional"}, "[12]": {"test_system": "PC-3", "assay": "Induction of apoptosis is human PC3 cells assessed as live cells at 100 uM after 16 hrs by F2N12S/CYTOX AADvanced double-staining based by flow cytometry (reference value: 88%)", "type": "functional"}, "[13]": {"test_system": "PC-3", "assay": "Induction of apoptosis is human PC3 cells assessed as early apoptotic cells at 100 uM after 16 hrs byF2N12S/CYTOX AADvanced double-staining based by flow cytometry (reference value: 3%)", "type": "functional"}, "[14]": {"test_system": "PC-3", "assay": "Induction of apoptosis is human PC3 cells assessed as live cells at 20 uM after 16 hrs by F2N12S/CYTOX AADvanced double-staining based by flow cytometry (reference value: 88%)", "type": "functional"}, "[15]": {"test_system": "PC-3", "assay": "Induction of apoptosis is human PC3 cells assessed as late apoptotic/necrotic cells at 5 uM after 16 hrs by F2N12S/CYTOX AADvanced double-staining based by flow cytometry (reference value: 9%)", "type": "functional"}, "[16]": {"test_system": "PC-3", "assay": "Induction of apoptosis is human PC3 cells assessed as live cells at 10 uM after 16 hrs by F2N12S/CYTOX AADvanced double-staining based by flow cytometry (reference value: 88%)", "type": "functional"}, "[17]": {"test_system": "PC-3", "assay": "Induction of apoptosis is human PC3 cells assessed as early apoptotic cells at 1 uM after 16 hrs by F2N12S/CYTOX AADvanced double-staining based by flow cytometry (reference value: 3%)", "type": "functional"}, "[18]": {"test_system": "PC-3", "assay": "Induction of apoptosis is human PC3 cells assessed as late apoptotic/necrotic cells at 100 uM after 16 hrs by F2N12S/CYTOX AADvanced double-staining based by flow cytometry (reference value: 9%)", "type": "functional"}, "[19]": {"test_system": "PC-3", "assay": "Induction of apoptosis is human PC3 cells assessed as early apoptotic cells at 50 uM after 16 hrs by F2N12S/CYTOX AADvanced double-staining based by flow cytometry (reference value: 3%)", "type": "functional"}, "[20]": {"test_system": "PC-3", "assay": "Induction of apoptosis is human PC3 cells assessed as late apoptotic/necrotic cells at 1 uM after 16 hrs by F2N12S/CYTOX AADvanced double-staining based by flow cytometry (reference value: 9%)", "type": "functional"}, "[21]": {"test_system": "PC-3", "assay": "Induction of apoptosis is human PC3 cells assessed as late apoptotic/necrotic cells at 50 uM after 16 hrs by F2N12S/CYTOX AADvanced double-staining based by flow cytometry (reference value: 9%)", "type": "functional"}, "[22]": {"test_system": "PC-3", "assay": "Induction of apoptosis is human PC3 cells assessed as early apoptotic cells after 16 hrs by F2N12S/CYTOX AADvanced double-staining based by flow cytometry relative to control", "type": "functional, cell-based"}, "[23]": {"test_system": "PC-3", "assay": "Cell cycle arrest in human PC3 cells assessed as accumulation in G2/M phase at 10 uM after 24 hrs by propidium iodide staining-based flow cytometry (reference value: 16%)", "type": "functional"}, "[24]": {"test_system": "PC-3", "assay": "Induction of apoptosis is human PC3 cells assessed as live cells at 1 uM after 16 hrs by F2N12S/CYTOX AADvanced double-staining based by flow cytometry (reference value: 88%)", "type": "functional"}}, "data": [{"smiles": "CCCCCCOc1c(-c2ccc(OC)c(OC)c2)oc2ccccc2c1=O", "values": [{"measurement": "Ratio IC50", "setting": "[1]", "value": 16}, {"measurement": "Ratio IC50", "setting": "[2]", "value": 29}]}, {"smiles": "CCCCCCCOc1c(-c2ccc(OC)c(OC)c2)oc2ccccc2c1=O", "values": [{"measurement": "Ratio IC50", "setting": "[1]", "value": 5}, {"measurement": "Ratio IC50", "setting": "[2]", "value": 5}]}, {"smiles": "COc1ccc(-c2oc3ccccc3c(=O)c2OCCCCCN2CCOCC2)cc1OC", "values": [{"measurement": "Ratio IC50", "setting": "[1]", "value": 26}, {"measurement": "Ratio IC50", "setting": "[2]", "value": 91}]}, {"smiles": "CCCOc1c(-c2ccc(OC)c(OC)c2)oc2ccccc2c1=O", "values": [{"measurement": "Ratio IC50", "setting": "[1]", "value": 32}, {"measurement": "Ratio IC50", "setting": "[2]", "value": 41}]}, {"smiles": "COc1ccc(-c2oc3ccccc3c(=O)c2O)cc1OC", "note": "[3-HYDROXY-3',4'-DIMETHOXYFLAVONE]", "values": [{"measurement": "Activity", "setting": "[3]", "value": "Non-Toxic"}]}, {"smiles": "COc1ccc(-c2oc3ccccc3c(=O)c2OCCCCN2CCOCC2)cc1OC", "values": [{"measurement": "Ratio IC50", "setting": "[1]", "value": 24}, {"measurement": "Ratio IC50", "setting": "[2]", "value": 45}]}, {"smiles": "CCCCOc1c(-c2ccc(OC)c(OC)c2)oc2ccccc2c1=O", "values": [{"measurement": "Ratio IC50", "setting": "[1]", "value": 25}, {"measurement": "Ratio IC50", "setting": "[2]", "value": 24}]}, {"smiles": "CCOc1c(-c2ccc(OC)c(OC)c2)oc2ccccc2c1=O", "values": [{"measurement": "Ratio IC50", "setting": "[1]", "value": 21}, {"measurement": "Ratio IC50", "setting": "[2]", "value": 30}]}, {"smiles": "CCCCN(CCCC)CCCCOc1c(-c2ccc(OC)c(OC)c2)oc2ccccc2c1=O", "values": [{"measurement": "Ratio IC50", "setting": "[1]", "value": 47}, {"measurement": "Ratio IC50", "setting": "[2]", "value": 152}]}, {"smiles": "CCCCN(CCCC)CCCOc1c(-c2ccc(OC)c(OC)c2)oc2ccccc2c1=O", "values": [{"measurement": "Ratio IC50", "setting": "[1]", "value": 84}, {"measurement": "Activity", "setting": "[4]", "value": 61.3, "unit": "%"}, {"measurement": "Activity", "setting": "[5]", "value": 0, "unit": "%"}, {"measurement": "Activity", "setting": "[6]", "value": 94, "unit": "%"}, {"measurement": "Activity", "setting": "[7]", "value": 5, "unit": "%"}, {"measurement": "Activity", "setting": "[8]", "value": 53.8, "unit": "%"}, {"measurement": "Activity", "setting": "[9]", "value": 50, "unit": "%"}, {"measurement": "Activity", "setting": "[10]", "value": 1, "unit": "%"}, {"measurement": "Activity", "setting": "[11]", "value": 32, "unit": "%"}, {"measurement": "Activity", "setting": "[12]", "value": 0, "unit": "%"}, {"measurement": "Activity", "setting": "[13]", "value": 39, "unit": "%"}, {"measurement": "Activity", "setting": "[14]", "value": 3, "unit": "%"}, {"measurement": "Activity", "setting": "[15]", "value": 5, "unit": "%"}, {"measurement": "Activity", "setting": "[16]", "value": 15, "unit": "%"}, {"measurement": "Ratio IC50", "setting": "[2]", "value": 292}, {"measurement": "Activity", "setting": "[17]", "value": 4, "unit": "%"}, {"measurement": "Activity", "setting": "[18]", "value": 61, "unit": "%"}, {"measurement": "Activity", "setting": "[19]", "value": 88, "unit": "%"}, {"measurement": "Activity", "setting": "[3]", "value": "Non-Toxic"}, {"measurement": "Activity", "setting": "[20]", "value": 6, "unit": "%"}, {"measurement": "Activity", "setting": "[21]", "value": 11, "unit": "%"}, {"measurement": "Activity", "setting": "[22]", "value": "Dose-dependent effect"}, {"measurement": "Activity", "setting": "[23]", "value": 25.1, "unit": "%"}, {"measurement": "Activity", "setting": "[24]", "value": 89, "unit": "%"}]}, {"smiles": "COc1ccc(-c2oc3ccccc3c(=O)c2OC)cc1OC", "values": [{"measurement": "Ratio IC50", "setting": "[1]", "value": 12.5}, {"measurement": "Ratio IC50", "setting": "[2]", "value": 14}]}, {"smiles": "CCCCN(CCCC)CCCCCOc1c(-c2ccc(OC)c(OC)c2)oc2ccccc2c1=O", "values": [{"measurement": "Ratio IC50", "setting": "[1]", "value": 41}, {"measurement": "Ratio IC50", "setting": "[2]", "value": 102}]}, {"smiles": "COc1ccc(-c2oc3ccccc3c(=O)c2OC(C)C)cc1OC", "values": [{"measurement": "Ratio IC50", "setting": "[1]", "value": 20}, {"measurement": "Ratio IC50", "setting": "[2]", "value": 12}]}, {"smiles": "COc1ccc(-c2oc3ccccc3c(=O)c2OCCCN2CCOCC2)cc1OC", "values": [{"measurement": "Ratio IC50", "setting": "[1]", "value": 14}, {"measurement": "Ratio IC50", "setting": "[2]", "value": 38}]}, {"smiles": "CCCCCOc1c(-c2ccc(OC)c(OC)c2)oc2ccccc2c1=O", "values": [{"measurement": "Ratio IC50", "setting": "[1]", "value": 14}, {"measurement": "Ratio IC50", "setting": "[2]", "value": 24}]}]}
